From ChEMBL document CHEMBL1122343, “2-Benzazepines. 4. [1,2,3]Triazolo[4,5-d][2]benzazepines and dibenzo[c,f][1,2,3]triazolo[3,4-a]azepines: synthesis and evaluation as central nervous system agents” (J Med Chem, 1983)

Assays:
Mus musculus [1] = assay: Antianxiety activity, by anti-pentylenetetrazole test carried out on 50-54 day old mice (po); format: functional
How it was run: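 Oral dosing to male CF-1 mice aged 50–54 days, using a modification of the Everett and Richards method. Metrazole was given iv at 70 mg/kg as the convulsant challenge.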

[2] = Lethal dose tested in mice by oral administration; format: toxicity, organism-based; conditions: mouse, in vivo
[3] = biological target: GABA-A receptor; anion channel; assay: In vitro inhibition of [3H]diazepam binding to rat GABA-A benzodiazepine receptor; format: protein-complex assay
Mus musculus [4] = assay: Antianxiety activity, by rotarod test carried out on 50-54 day old mice (po); format: functional
Mus musculus [5] = assay: Antianxiety activity, by inclined screen procedure carried out on 50-54 day old mice(po); format: functional

SMILES	ED50 (Mus musculus [1])	LD50 [2]	IC50 [3]	ED50 (Mus musculus [4])	ED50 (Mus musculus [5])
c1ccc(C2=NCc3n[nH]nc3-c3ccccc32)cc1	> 100 mg/kg	775 mg/kg	420 nM	–	–
Clc1ccccc1C1=NCc2n[nH]nc2-c2ccccc21	> 100 mg/kg	900 mg/kg	5.2 nM	–	–
Clc1ccc2c(c1)C(c1ccccc1Cl)=NCc1n[nH]nc1-2	2.6 mg/kg	> 1000 mg/kg	0.76 nM	57 mg/kg	> 400 mg/kg
Clc1ccc2c(c1)C(c1ccccc1)=NCc1n[nH]nc1-2	4.2 mg/kg	> 1000 mg/kg	11 nM	26 mg/kg	> 400 mg/kg
Fc1ccccc1C1=NCc2n[nH]nc2-c2ccc(Cl)cc21	2.1 mg/kg	> 1000 mg/kg	0.76 nM	48 mg/kg	302 mg/kg
CN1C(=O)CN=C(c2ccccc2)c2cc(Cl)ccc21 [DIAZEPAM]	1.4 mg/kg	–	–	2.6 mg/kg	25 mg/kg
